{"source": "paper PMC7094870", "about": "(ACS chemical biology, 2020)", "key": {"(UniProt A4D937)": {"biological_target": "(UniProt A4D937)", "sequence (A4D937 1-450)": "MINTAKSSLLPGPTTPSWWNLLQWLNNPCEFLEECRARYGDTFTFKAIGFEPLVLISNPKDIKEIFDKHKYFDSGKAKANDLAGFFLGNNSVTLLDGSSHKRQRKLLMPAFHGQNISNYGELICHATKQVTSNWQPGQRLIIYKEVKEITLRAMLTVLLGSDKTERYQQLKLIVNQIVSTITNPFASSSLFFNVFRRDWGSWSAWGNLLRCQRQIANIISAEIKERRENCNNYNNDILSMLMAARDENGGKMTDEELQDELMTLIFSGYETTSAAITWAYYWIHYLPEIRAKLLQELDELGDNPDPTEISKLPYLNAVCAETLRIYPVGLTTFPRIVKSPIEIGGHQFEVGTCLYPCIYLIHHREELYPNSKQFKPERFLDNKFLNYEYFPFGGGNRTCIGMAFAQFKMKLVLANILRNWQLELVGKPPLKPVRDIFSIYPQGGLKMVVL", "assay": "CrpE P450 substrate binding titration", "parameters": "species or system Nostoc sp. ATCC 53789"}, "[1]": {"tested_on": "CrpE P450 (histidine tagged)", "assay": "CrpE P450 substrate binding titration", "parameters": "species or system Nostoc sp. ATCC 53789", "settings": "type I (substrate-like) or type II (inhibitor-like) shift"}, "CrpE P450": {"tested_on": "CrpE P450", "assay": "CrpE in vitro epoxidation conversion assay", "assay_type": "biochemical, Nostoc sp. ATCC 53789"}, "[2]": {"tested_on": "CrpTE (cryptophycin thioesterase)", "assay": "Analytical substrate conversion assay of CrpTE", "assay_type": "biochemical", "procedure,_shortened": "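Analytical-scale reactions of CrpTE with NAc-activated seco substrates carrying varied unit A aryl or heterocyclic groups (including methyl pyrazoles), with the benzyl substrate run as a control. Chromatographic peaks were assigned to unreacted starting material, hydrolysis product and cyclized macrolactone. Where starting material and hydrolysis peaks co-eluted, values were estimated from extrapolated peaks.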"}}, "data": [{"smiles": "COc1ccc(C[C@H]2NC(=O)/C=C/C[C@@H]([C@H](C)/C=C/c3ccccc3)OC(=O)[C@H](CC(C)C)OC(=O)[C@H](C)CNC2=O)cc1Cl", "note": "[16a, cryptophycin 3]", "values": [{"measurement": "Kd", "setting": "(UniProt A4D937)", "value": "0.53 ± 0.15", "unit": "µM"}, {"measurement": "spectral shift on binding to CrpE", "setting": "[1]", "value": "type I shift"}, {"measurement": "conversion (CrpE epoxidation)", "setting": "CrpE P450; RhFRED redox system", "value": "no conversion"}, {"measurement": "percent conversion (CrpE epoxidation)", "setting": "CrpE P450; spinach ferredoxin and ferredoxin reductase redox system", "value": 38, "unit": "%"}, {"measurement": "total turnover number (TTN)", "setting": "[2]; TTN = moles of product / moles of TE", "value": 110}, {"measurement": "percent conversion (CrpTE cyclization)", "setting": "[2]; analytical scale, wild type CrpTE, NAc-activated seco substrate", "value": 73, "unit": "%"}]}]}
